# From ChEMBL document CHEMBL4513216, “Probing the Open Global Health Chemical Diversity Library for Multistage-Active Starting Points for Next-Generation Antimalarials” (ACS Infect Dis, 2020)
# Assay: Toxicity liver stage against HepG2, at 10uM
# Assay type: cell-based
# Design: test concentration 10 uM, cell line HepG2-A16-CD81EGFP
# Settings: human, HepG2-A16-CD81EGFP cells; read-out: INHIBITION
# Outline: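 Uninfected HepG2-A16-CD81EGFP cells, 3 × 10^3 per well, 1536-well, plated on prespotted compound at 10 μM final, parasite-free screening media added to match infected plates; puromycin 10 μM positive, DMSO 0.5% negative; run in parallel with 48 h PbLuc assay at 37 °C, 5% CO2; viability by CellTiter-Glo luminescence, normalized to controls.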
row,Structure (SMILES),cytotoxicity at 10 µM [%]
1,Cn1c(=O)[nH]c2cc(C(=O)OCCCn3ccccc3=O)ccc21,1.34
2,O=C(NCc1cn2cccnc2n1)C1CC(=O)N(Cc2cccnc2)C1 (stereo not given),-3.23
3,O=c1[nH]nc2nc(N3CCOCC3)ccn12,-5.08
4,CS(=O)(=O)N1CCC(Oc2ccc(C(=O)NC3CCCC3)cc2Cl)CC1,-1.02
5,Cc1ccc(CN2CCOC3(CCCN(C(=O)c4ccco4)C3)C2)o1 (stereo not given),-3.27
6,CCOc1ccc(Cl)c(C(=O)NC(Cc2ccccc2)C(N)=O)n1 (stereo not given),15.4
7,CN1CCN(Cc2cnc3n2CCN(C(=O)c2cscn2)C3)CC1,-78.2
8,COC(=O)c1cc2c(=O)n(C3CC3)ccc2nc1C,-47
9,O=C(c1cccnc1)N1CCOC2(COCCN(c3cncnc3)C2)C1 (stereo not given),4.53
10,Cc1ccc(NC(=O)NCCc2ccncc2C)c(N(C)C)n1,12.9
11,CC(=O)N1CCC2(CCN(C(=O)c3ccc(F)c(C(F)(F)F)c3)CC2)C1,-80.4
12,Cc1ccc2nc(C(=O)N(C)[C@@H]3CC[C@@H](N4CCCC4)[C@@H]3O)cn2c1,1.67
13,c1cncc(C[C@@H]2CC[C@H](CN3CCCOCC3)O2)c1,2.13
14,Cc1nc(C(=O)N2CCCC2c2c(C)nn(C)c2C)cs1 (stereo not given),-15.8
15,Cc1cccc(CSc2ncc(Br)c(C(=O)O)n2)c1,-9.41
16,C[C@@H]1CN(C2CCOC2)C[C@]12CCN(c1cccnc1)C2=O (stereo not given in full),7.49
17,O=C1CCc2cc(S(=O)(=O)NC(=O)c3ccc4c(c3)CCO4)ccc2N1,-17.7
18,O=C(COCC(F)(F)F)N1CCCC(n2cccn2)C1 (stereo not given),-6.28
19,c1cnn(CCNCc2cnc(N3CCCC3)nc2)c1,-9.46
20,Cc1nn2cccnc2c1C(=O)NCc1ccnc(OCC2CC2)c1,-41.6
21,CC(=O)N1CCC2(CC1)COC(COCc1ccccn1)C2 (stereo not given),-114
22,Cn1ccnc1-c1noc(NCc2ccc(Cl)cc2)n1,-9.46

row,Structure (SMILES),cytotoxicity at 10 µM [%]
1,CCOC(=O)C1CCN(Cc2csc(-c3ccc(C)o3)n2)CC1,-11.4
2,CCCc1n[nH]c(C2CN(Cc3nnc(C4CCC4)o3)CCO2)n1 (stereo not given),-2.42
3,O=C(c1ccc(Cn2cnnn2)cc1)N1CC[C@H](CO)[C@H](O)C1,0.529
4,CCN(CC)C(=O)c1ccc(NC(=O)CNc2ccc(F)cc2Cl)cc1,-5.31
5,O=C(NC1CC1)C1CNCCN1C(=O)CCc1ccc2c(c1)OCO2 (stereo not given),-0.766
6,COc1ccc(Oc2ncccc2NC(=O)N2CCOC(C)C2)cc1 (stereo not given),2.65
7,Cn1cc(CN2C[C@@H]3COC[C@]3(COc3ccc(C#N)cn3)C2)cn1,-11.3
8,CS(=O)(=O)N1CCN(C(=O)CN2CCCc3c(F)cc(F)cc32)CC1,-1.52
9,O=C(c1cocn1)N1CC[C@H]2OCC[C@@]2(COc2ncccc2F)C1,-127
10,CSCC(=O)NS(=O)(=O)c1ccc2c(c1)OCCO2,-9.69
11,CN1CCN(CC(NCc2cccc(O)c2)c2ccccc2)CC1 (stereo not given),-3.89
12,CCc1ncncc1C(=O)Nc1ccc2ccn(CCN(C)C)c2c1,6.11
13,O=C(C1CCC1)N1CC[C@@H]2CN(Cc3cccnc3)S(=O)(=O)[C@@H]2CC1,-109
14,c1cnc(NCc2cncc3c2CCN(Cc2ccoc2)C3)nc1,-70.9
15,O=S(=O)(Nc1ccc(N2CCOCC2)cn1)c1cccc(F)c1,-9.68
16,Cc1cc(C)nc(N2CCC(c3ccnc(N(C)C)n3)CC2)n1,21.1
17,COc1cc(CN2CCCC2c2cccc(F)c2)cc(OC)c1OC (stereo not given),-2.03
18,CCS(=O)(=O)N1CCc2cc(C(=O)NC)c(N(C)C)nc2CC1,-141
19,Cn1c(C2CCCN2C(=O)CN2CCCC2=O)nc2ccccc21 (stereo not given),-3.47
20,CCS(=O)(=O)N1CCN(C(C)c2ncc(-c3ccccc3)o2)CC1 (stereo not given),3.44
21,COc1cccc(C(=O)Nc2ccc(OCCC(N)=O)cc2)c1OC,4.19
22,CCc1nc2c(N3CCC4(CC3)CC(=O)N(CC(C)C)C4)ncnc2o1,16.2

row,Structure (SMILES),cytotoxicity at 10 µM [%]
1,O=C1[C@@H]2CCN(Cc3ccoc3)C[C@@H]2OCCN1c1ccccc1,-0.928
2,Cc1noc(C)c1CN(C)C(=O)c1nc(N2CCCC2)ncc1Cl,-41.6
3,CN(CCC(=O)N1CCc2sccc2C1)Cc1ccc2c(c1)OCCO2,-14.8
4,CCOC(=O)c1n[nH]cc1CN1CCOC(Cc2ccc(OC)cc2)C1 (stereo not given),-0.734
5,COc1ccc(OC)c(C2CCN(C(=O)C3CCN(C(C)C)CC3)C2)c1 (stereo not given),-7.49
6,Cc1ccc(CN2Cc3nnn(C)c3C(COCc3ccccc3)C2)s1 (stereo not given),1.58
7,COc1ccc(-n2c(CCC(=O)O)nc3ccccc32)cc1CO,-0.334
8,CCn1cc(NC(=O)NCC(C)N(C)C2CC2)cn1 (stereo not given),-3.54
9,Cc1nc(C)n(C2CCCN(C(=O)c3sccc3C)C2)n1 (stereo not given),-8.93
10,CN(C)c1nccc(N2CCO[C@H]3CN(Cc4ccco4)C[C@H]32)n1,-122
11,COCCN1CC(C(=O)NCc2cccnc2-n2cccn2)CC1=O (stereo not given),3.74
12,CCN(C)S(=O)(=O)c1ccc(Cl)cc1C#N,-36.9
13,O=C(c1csc(-c2cnccn2)n1)N1CCCC1Cn1cccn1 (stereo not given),-7.35
14,Cc1ccccc1C(CC(=O)NCc1nnc(N)s1)c1ccccc1 (stereo not given),13.6
15,CC(C)n1nc2c(cc1=O)CN(Cc1nnc(C3CC3)o1)CC2,-18.8
16,Cc1csc2ncc(-c3ccnc(N4CCC[C@@H]4CO)n3)c(=O)n12,-11.3
17,CC(C)CN(CC(O)c1ccccc1)C(=O)Nc1nccs1 (stereo not given),-1.96
18,O=S(=O)(C1CC1)N1CC[C@@H](OCC2CC2)[C@@H]1Cc1ccncc1,10.9
19,Cc1cc(C)c(CNCC(O)c2ccc(F)c(F)c2)c(C)c1 (stereo not given),6.59
20,COC(=O)CCNC(=O)c1ccoc1CN1c2ccccc2CC1C (stereo not given),-9.23
21,CNC(=O)C1CCN(c2ncnc3c2CCN(C(=O)C2CC2)C3)C1 (stereo not given),1.67
22,CC(C)N1CCC(c2n[nH]cc2S(C)(=O)=O)CC1,-7.22

row,Structure (SMILES),cytotoxicity at 10 µM [%]
1,CC(=O)Nc1nc(C2CCN(C(=O)Cc3ccccc3)CC2)cs1,-11.8
2,CN(C)CCC1CCCCN1Cc1cnn(C)c1C1CC1 (stereo not given),2.84
3,Cc1ccsc1CN(CCCC(F)(F)F)Cc1ccccn1,0.107
4,CCN(CC(F)(F)F)C(=O)C1CCCN(Cc2ccccn2)C1 (stereo not given),-2.3
5,CC1CN(S(=O)(=O)c2cc(S(C)(=O)=O)ccc2Br)c2cccnc2O1 (stereo not given),-0.346
6,CN1CCN(C2CCN(Cc3cn4ccccc4n3)CC2)C1=O,19.1
7,CC(=O)N1CCCN(C(=O)c2cnc3n[nH]c(C)c3c2)CC1,-5.85
8,COCCCNC(=O)Cc1cc(-c2ccc(Cl)cc2)on1,-21.4
9,CC(NC(=O)Nc1cccnc1N1CCCC1)c1ccn(C)c1 (stereo not given),-24.6
10,CC(CO)(NC(=O)Nc1nnc(C2CC2)s1)C1CCCCC1 (stereo not given),20
11,COc1cc2c(cc1OC)S(=O)(=O)N(Cc1ccccc1C)C2=O,10.3
12,O=C(CCn1cc(Cl)cn1)Nc1ccc2c(c1)OCCO2,-2.18
13,CS(=O)(=O)N[C@@H]1CCO[C@]2(CCN(CC3CCOCC3)C2)C1,-132
14,CCc1noc(CN2CCN(CC(O)c3ccccc3)CC2)n1 (stereo not given),1.19
15,Cc1cccnc1CNc1cc(N2CCCC2CO)ncn1 (stereo not given),-10.3
16,Cc1c(C2CC(=O)Nc3c2cnn3C(C)(C)C)cnn1C (stereo not given),-2.89
17,O=C(NC1CCCc2c1[nH]c1ccc(F)cc21)c1n[nH]c2c1CCC2 (stereo not given),51.7
18,COCC(=O)NC(C)Cc1ccc(Br)cc1 (stereo not given),-1.01
19,Cc1cc2[nH]c(CN3CCOC(c4ccc(F)cc4)C3)cc(=O)n2n1 (stereo not given),-4.89
20,CC(C)CN1CC[C@@H]2[C@@H]1CCN2S(=O)(=O)c1cn(C)cn1,7.86
21,CS(=O)(=O)NC[C@H]1Cn2c(-c3ccc(Cl)cc3)cnc2CO1,-3.58
22,Nc1cnc(-c2ccc(F)cc2Cl)cn1,-136

row,Structure (SMILES),cytotoxicity at 10 µM [%]
1,CC(C)CNC(=O)CC1(Cn2cnnn2)CCCCC1,11.1
2,COC(C)c1cccc(NC(=O)N(CCC#N)Cc2ccccn2)c1 (stereo not given),13.1
3,CC(=O)N1CCC(N2CCC(c3nc(C)cc(C)n3)C2)CC1 (stereo not given),-7.87
4,CC(NC(=O)CSCC#N)c1ccc(F)cc1 (stereo not given),-2.51
5,COCC(=O)N1CCCC1c1cccc(C)c1C (stereo not given),-1.32
6,Cc1nc(N2CCCC(OCc3ccccn3)C2)c2c(C)noc2n1 (stereo not given),0.622
7,CC(NC(=O)CCC(C)(C)C)C(=O)Nc1ccc(-n2cncn2)cc1 (stereo not given),-3.46
8,CCn1nc(CC(C)C)cc1C(=O)N1CC(c2ccncc2)C1,-6.38
9,Cc1cc(C(=O)NCc2ccccc2CN(C)Cc2ccco2)on1,3.57
10,Cc1nc2c(c(=O)[nH]1)CN(C(=O)CC[C@@H]1CCCN3CCCC[C@H]13)C2,17
11,COc1ccc(C(=O)NS(=O)(=O)c2cncc(Br)c2)c(OC)c1,-0.402
12,CC(C)Oc1ccc(CN2CCCC(N3CCOCC3)C2)cc1CO (stereo not given),1.48
13,CN(CCNS(C)(=O)=O)C(=O)c1ccc(Cl)c(Cl)c1,-52.4
14,COC(=O)c1cccc(C2CNCCN2C(C)=O)c1 (stereo not given),3.31
15,CCn1nc(C)c(NC(=O)CN2CC[C@@H](F)C2)c1C,-1.2
16,CCc1cc(=O)n(CC(=O)NCC2CCCO2)c(-c2cccc(F)c2)n1 (stereo not given),-1.61
17,Cc1ccc(NC2CCN(C(=O)CCc3c(C)noc3C)CC2)nn1,-11.4
18,Cc1nn(C)c(C)c1C(C)NC(=O)c1cc(CN2CCC(O)CC2)on1 (stereo not given),0.894
19,Cc1cnc(N2CCN(C)c3ncccc3C2)nc1,-5.86
20,Cc1cc(OCC(=O)NCc2ccc(F)cc2)nnc1C,-9.27
21,O=C(NCCN1CCCC(CO)C1)c1ccc2sccc2c1 (stereo not given),-5.35
22,COc1cccc(Cn2c(C3CCNCC3)cc3cccnc32)c1,0.115
